Holding throughout (format): functional
The subject of assay [1] is Rattus norvegicus. Kind of assay: Contralateral circling behavior in 6-OH-DA-lesioned rats was recorded after subcutaneous administration.
Assay [2] has as its system Rattus norvegicus. Nature of the assay: Antagonism of apomorphine induced stereotype in rats was recorded after subcutaneous administration of apomorphine. To be noted: sc. The essentials: (§1)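 Rats housed in wire mesh cages from the day before. Test drug or saline given sc 30 min before apomorphine (8.2 µmol = 2.5 mg/kg, sc). Oral stereotypy (licking, biting) scored every 15 min for 90 min. ED50 taken from the 30-min post-apomorphine observation, when control activity peaked.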

In assay [3] the test system is Rattus norvegicus. Nature of the assay: Inhibition of spontaneous locomotor activity was performed in photocell cages at 30-45 minutes after subcutaneous administration. The essentials:
(§2)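 Rats in photocell cages. Motility counted 30-45 min after sc test drug or saline. Injection volume 5 mL/kg.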

The subject of assay [4] is Rattus norvegicus. Nature of the assay: Antagonism of apomorphine induced stereotype in rats was recorded at 30 minutes after subcutaneous administration of apomorphine. To be noted: sc, 0.5 h. The procedure, abridged: as §1
Assay [5] deals with Rattus norvegicus. Kind of assay: Antagonism of apomorphine induced stereotype was recorded at 30 minutes after apomorphine subcutaneous administration. The conditions noted are these: sc, 0.5 h. The essentials: as §1
Assay [6] concerns Rattus norvegicus. Nature of the assay: Reversal of reserpine plus alpha-Methyl-p-tyrosine-induced hypoactivity in rats was recorded at 1 hr after subcutaneous administration. To be noted: sc. The procedure, abridged: (§3)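 Rats pretreated with reserpine (8.2 µmol/kg = 5 mg/kg sc) 16-20 h before, and α-methyl-p-tyrosine methyl ester (813 µmol/kg = 200 mg/kg ip) 2 h before, test drug or saline. Motility measured under artificial light for 1 h from injection. Counts scored 0 (0-49), 1 (50-149) or 2 (>150). ED50 by log-probit as dose giving half-maximal score.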

The subject of assay [7] is Rattus norvegicus. Kind of assay: Reversal of reserpine plus alpha-Methyl-p-tyrosine-induced hypoactivity in rats was recorded at 1 h after administration. The essentials:
as §3

Assay [8] is filed under the species Rattus norvegicus. Nature of the assay: Inhibition of spontaneous locomotor activity was performed in photocell cages. Motility was measured at 5 minutes. The essentials: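 Rats in photocell cages. Motility counted 5 min after sc injection of test drug. Injection volume 5 mL/kg.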
The test system of assay [9] is Rattus norvegicus. Nature of the assay: Inhibition of spontaneous locomotor activity was performed in photocell cages. Motility was measured at […] after subcutaneous administration. To be noted: sc. The procedure, abridged: as §2
The test system of assay [10] is Rattus norvegicus. Nature of the assay: Inhibition of spontaneous locomotor activity was performed in photocell cages. Motility was measured at […] after subcutaneous administration; value ranges from 4.2-11. The conditions noted are these: sc. The procedure, abridged:
as §2

For assay [11], the system named is Rattus norvegicus. Kind of assay: Antagonism of apomorphine induced stereotype in rats was recorded at 30 minutes after subcutaneous administration apomorphine. The conditions noted are these: sc, 0.5 h. The procedure, abridged:
as §1

In assay [12] the test system is Rattus norvegicus. Kind of assay: Reversal of reserpine plus alpha-Methyl-p-tyrosine-induced hypoactivity in rats was recorded after subcutaneous administration. To be noted: sc. The procedure, abridged: as §3
The species entered for assay [13] is Rattus norvegicus. Kind of assay: Reversal of reserpine plus alpha-Methyl-p-tyrosine-induced hypoactivity in rats was recorded. The essentials:
as §3

Assay [14] relates to Rattus norvegicus. Kind of assay: Ispilateral circling behavior in 6-OH-DA-lesioned rats was recorded after subcutaneous administration. The conditions noted are these: sc.
Setting [15] is: Rattus norvegicus, sc, read-out: ED50.

Consider `Oc1cccc(C2CCCN3CCCC23)c1` (stereo in doubt; 19e), for which the ED50 in [1] was 13 µM/kg; in assay [2] it was greater than 134 µmol/kg; in assay [3] (sc), 7.5 µmol/kg.

Take `Oc1cccc(C2CCCN3CCCC23)c1` (single isomer, unassigned; (-)): the ED50 was greater than 79 µM/kg in assay [1], 100 µmol/kg in assay [4] and 40 µM/kg in assay [3].

On to `Oc1cccc(C2=CCCN3CCCCC23)c1` (stereo not drawn), for which the ED50 in [5] was 34 µmol/kg; in [1] (setting [15]), greater than 87 µmol/kg; in assay [6] it was greater than 87 µmol/kg; in assay [3] (setting [15]) it was 8.5 µmol/kg.

Turning to `CCCN1CCC[C@H](c2cccc(O)c2)C1`, the values for the ED50 in assay [1] (setting [15]), in [4] and in [7] were 1.9 µmol/kg, 63 µmol/kg and 40 µmol/kg, respectively.

Regarding `Oc1cccc(C2CCCN3CCCC23)c1` (stereo in doubt; 19a), the ED50 in [1] and in assay [3] was greater than 67 µM/kg in each case.

As for `Oc1cccc(C2CCCN3CCCCC23)c1` (single isomer, unassigned; 20a), the ED50 in assay [1] and in assay [3] was greater than 64 µM/kg each time.

On to `Oc1cccc(C2CCC3CCCN3C2)c1` (single isomer, unassigned), for which, in assay [3] (sc), the ED50 was greater than 67 µmol/kg.

As for `Oc1cccc(C2CCCN3CCCCC23)c1` (single isomer, unassigned; 20e), the ED50 in assay [1] (setting [15]) is greater than 87 µmol/kg; in assay [3] (setting [15]), 63 µmol/kg.

As for `Oc1cccc(C2CCC3CCCN3C2)c1` (stereo not drawn), the ED50 in [1] (setting [15]) and in [3] (setting [15]) was greater than 67 µmol/kg each time.

`CCCN1CCCC(c2cccc(O)c2)C1` (stereo not drawn): the ED50 in [1] (setting [15]) was 1.7 µmol/kg; in [4], greater than 67 µmol/kg; in assay [3] (setting [15]), 3.4 µmol/kg.

Turning to `CN1CCc2cccc3c2[C@H]1Cc1ccc(O)c(O)c1-3` [APOMORPHINE], the ED50 in assay [1] (setting [15]) is 0.058 µmol/kg; in assay [6], 0.27 µmol/kg; in [8], 0.092 µmol/kg; in [9], 0.64 µmol/kg.

For `Oc1cccc(C2CCC3CCCCN3C2)c1` (stereo not drawn) [listing 1 of 2 here], the ED50 in [1] (setting [15]) was greater than 64 µmol/kg; in assay [3] (sc) it was greater than 62 µmol/kg.

In the case of `CCCN1CCC[C@@H](c2cccc(O)c2)C1` [PRECLAMOL], the ED50 is 0.77 µmol/kg in assay [1] (setting [15]); greater than 67 µmol/kg in assay [7]; 11 µmol/kg in assay [10]; 33 µmol/kg in assay [11]; 1.9 µmol/kg in [8].

For `Oc1cccc(C2CCCN3CCCC23)c1` (single isomer, unassigned; (+)), the ED50 is 7.1 µM/kg in assay [1], 3.9 µM/kg in assay [3], greater than 157 µmol/kg in assay [11] and 150 µmol/kg in [12].

For `Oc1cccc(C2CCC3CCCCN3C2)c1` (stereo not drawn) [listing 2 of 2 here], the ED50 in assay [13] is greater than 62 µmol/kg; in assay [3] (setting [15]), greater than 64 µmol/kg; in [14], 9.3 µmol/kg.

The values above are taken from ChEMBL document CHEMBL1123910, “Indolizidine and quinolizidine derivatives of the dopamine autoreceptor agonist 3-(3-hydroxyphenyl)-N-n-propylpiperidine (3-PPP)” (1987).
